The target of data set [1] is T1, C-C chemokine receptor type 2 (Homo sapiens, UniProt P41597). Kind of data set: Displacement of [3H]-CCR2-RA from human CCR2b expressed in human U2OS cell membranes incubated for 2 hrs by scintillation counting method. The settings on record: for Activity: Cell membrane, filed as antagonist. Put shortly: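 U2OS-CCR2 membranes (5–30 μg protein) in 50 mM Tris-HCl pH 7.4, 5 mM MgCl2, 0.1% CHAPS. Coincubation 2 h at 25 °C with competitor 0.01 nM–10 μM and ~6 nM [3H]-CCR2-RA. Nonspecific binding with 10 μM JNJ-27141491. GF/B filtration, scintillation counting, IC50 by sigmoidal fit, Ki by Cheng–Prusoff.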
(In general: Loss of bound radioactivity is the signal in a displacement assay; it reports binding, not function.)

The target in data set [2] is T1, C-C chemokine receptor type 2. Kind of data set: Displacement of [3H]-CCR2-RA-(R) from human CCR2b expressed in human U2OS cell membranes assessed as radio ligand binding recovery at 10 times IC50 incubated for 2 hrs after pre-treatment with iodoacetamide for 30 mins and followed by extensive washing and centrifugation cycles before addition of [3H]-CCR2-RA-[R] for 2 hrs by scintillation counting method. The settings on record: Cell membrane.
Target sequence in this assay (P41597 whole entry, looked up): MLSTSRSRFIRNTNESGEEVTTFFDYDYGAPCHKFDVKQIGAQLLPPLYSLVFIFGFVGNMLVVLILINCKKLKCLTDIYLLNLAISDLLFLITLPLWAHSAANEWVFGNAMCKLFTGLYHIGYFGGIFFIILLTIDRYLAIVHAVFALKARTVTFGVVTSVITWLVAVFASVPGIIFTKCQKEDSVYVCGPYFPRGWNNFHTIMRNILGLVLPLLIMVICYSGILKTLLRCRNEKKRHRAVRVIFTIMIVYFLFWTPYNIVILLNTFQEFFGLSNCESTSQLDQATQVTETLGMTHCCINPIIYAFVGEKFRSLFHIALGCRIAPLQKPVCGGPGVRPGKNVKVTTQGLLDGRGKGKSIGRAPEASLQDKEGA

Data set [3] can be described thus: Stability in pH 7.4 Tris-HCl containing 5 mM MgCl2 and 0.1% CHAPS assessed as intact compound level measured at room temperature. Type of data set: physicochemical. The conditions noted are these: buffer, pH 7.4, 5000 µM.
The target in data set [4] is T1, C-C chemokine receptor type 2. Kind of data set: Antagonist activity at human CCR2 expressed in human U2OS cell membranes as inhibition of [35S]GTPgammaS binding pre-incubated for 30 mins before CCL2 stimulation and followed by further incubation for 90 mins by scintillation counting method. It is filed as functional. The settings on record: for inhibition: Cell membrane, filed as antagonist. The procedure, abridged:
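Preincubation 30 min at 25 °C with increasing ligand plus EC80 CCL2 (20 nM). [35S]GTPγS 0.3 nM added for 90 min at 25 °C, then filtration and scintillation counting. Basal without ligand/chemokine; pIC50 by sigmoidal fit.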
In general terms: Binding of GTPγS marks nucleotide exchange on a G protein.

The subject of data set [5] is CHO. Kind of data set: Displacement of [3H]-CCR2-RA-(R) from human CCR2 C75S mutant expressed in CHO cell membranes assessed as radio ligand binding recovery at 10 times IC50 incubated for 2 hrs followed by extensive washing and centrifugation cycles before addition of [3H]-CCR2-RA-[R] for 2 hrs by scintillation counting method. The settings on record: Cell membrane.

The nature of data set [6]: Displacement of [3H]-CCR2-RA-[R] from human CCR2 C232S mutant expressed in CHO cell membranes incubated for 2 hrs by scintillation counting method. Further details: species or system Cell membrane.
Data set [7] deals with T1, C-C chemokine receptor type 2. Kind of data set: Displacement of [3H]-CCR2-RA-(R) from human CCR2b expressed in human U2OS cell membranes assessed as radio ligand binding recovery at 10 times IC50 incubated for 2 hrs after pre-treatment with N-ethylmaleimide for 30 mins and followed by extensive washing and centrifugation cycles before addition of [3H]-CCR2-RA-[R] for 2 hrs by scintillation counting method. The settings on record: Cell membrane.
Target sequence in this assay (P41597 whole entry, looked up): as above

Data set [8] deals with CHO. Kind of data set: Displacement of [3H]-CCR2-RA-(R) from human CCR2 […] mutant expressed in CHO cell membranes assessed as radio ligand binding recovery at 10 times IC50 incubated for 2 hrs followed by extensive washing and centrifugation cycles before addition of [3H]-CCR2-RA-[R] for 2 hrs by scintillation counting method. The conditions noted are these: Cell membrane.

The subject of data set [9] is CHO. Kind of data set: Displacement of [3H]-CCR2-RA-(R) from human CCR2 C232S mutant expressed in CHO cell membranes assessed as radio ligand binding recovery at 10 times IC50 incubated for 2 hrs followed by extensive washing and centrifugation cycles before addition of [3H]-CCR2-RA-[R] for 2 hrs by scintillation counting method. The settings on record: Cell membrane.

For data set [10], the target named is T1, C-C chemokine receptor type 2. Kind of data set: Displacement of [3H]-CCR2-RA-(R) from human CCR2b expressed in human U2OS cell membranes pre-incubated for 4 hrs before radio ligand addition and measured after 20 mins by scintillation counting method. Further details: species or system Cell membrane.
Target sequence in this assay (P41597 whole entry): as the sequence (P41597 whole entry, looked up) above
The subject of data set [11] is CHO. Kind of data set: Displacement of [3H]-CCR2-RA-(R) from human CCR2 C70S mutant expressed in CHO cell membranes assessed as radio ligand binding recovery at 10 times IC50 incubated for 2 hrs followed by extensive washing and centrifugation cycles before addition of [3H]-CCR2-RA-[R] for 2 hrs by scintillation counting method. The conditions noted are these: Cell membrane.

Data set [12] can be described thus: GSH reactivity at 1 mM in presence of 80 uM reduced glutathione measured at 37 degC for over 4 hrs. It is filed as physicochemical. The settings on record: 1000 µM.
In data set [13] the target is T1, C-C chemokine receptor type 2. Kind of data set: Antagonist activity at human CCR2 expressed in human U2OS cell membranes as [35S]GTPgammaS binding level at 250 nM pre-incubated for 30 mins followed by drug wash out before CCL2 stimulation and followed by further incubation for 90 mins by scintillation counting method relative to control. It is filed as functional. Also noted: scale not given: the % may be the effect or the level left. The settings on record: Cell membrane, filed as antagonist. The procedure, abridged: (§1)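 U2OS-CCR2 membranes (40 μg) preincubated with or without single compound concentration (600 or 250 nM) in 50 mM Tris-HCl pH 7.4/5 mM MgCl2, then four centrifugation/wash cycles (unwashed: final spin only). Resuspended in buffer with NaCl, EDTA, BSA, saponin 0.5 mg/mL, GDP 10 μM and 20 nM CCL2. 30 min at 25 °C, then [35S]GTPγS 0.3 nM 90 min, filtration; expressed relative to CCL2 alone.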
Target sequence in this assay (P41597 whole entry, looked up): as above

Data set [14] shares this target. Kind of data set: Displacement of [3H]-CCR2-RA-(R) from human CCR2b expressed in human U2OS cell membranes pre-incubated for 0 hrs before radio ligand addition and measured after 20 mins by scintillation counting method. Also noted: species or system Cell membrane.
Target sequence in this assay (P41597 whole entry): as the sequence (P41597 whole entry, looked up) above
Data set [15] has the same target. Kind of data set: Antagonist activity at human CCR2 expressed in HEK293 cells assessed as inhibition of beta-arrestin recruitment pre-incubated for 20 mins before CCL2 stimulation and followed by further incubation for 90 mins by NanoBiT CCR2 assay based.
Target sequence in this assay (P41597 whole entry): as the sequence (P41597 whole entry, looked up) above
Data set [16] has the same target. Kind of data set: Displacement of [3H]-CCR2-RA-(R) from wild type human CCR2 expressed in CHO cell membranes assessed as radio ligand binding recovery at 10 times IC50 incubated for 2 hrs followed by extensive washing and centrifugation cycles before addition of [3H]-CCR2-RA-[R] for 2 hrs by scintillation counting method. The settings on record: Cell membrane, filed as antagonist.
Target sequence in this assay (P41597 whole entry, looked up): as above

The nature of data set [17]: Displacement of [3H]-CCR2-RA-[R] from human CCR2 C70S mutant expressed in CHO cell membranes incubated for 2 hrs by scintillation counting method. Further details: species or system Cell membrane.
Data set [18] concerns the target T2, C-C chemokine receptor type 1 (Homo sapiens, UniProt P32246).
T2 sequence (P32246 whole entry): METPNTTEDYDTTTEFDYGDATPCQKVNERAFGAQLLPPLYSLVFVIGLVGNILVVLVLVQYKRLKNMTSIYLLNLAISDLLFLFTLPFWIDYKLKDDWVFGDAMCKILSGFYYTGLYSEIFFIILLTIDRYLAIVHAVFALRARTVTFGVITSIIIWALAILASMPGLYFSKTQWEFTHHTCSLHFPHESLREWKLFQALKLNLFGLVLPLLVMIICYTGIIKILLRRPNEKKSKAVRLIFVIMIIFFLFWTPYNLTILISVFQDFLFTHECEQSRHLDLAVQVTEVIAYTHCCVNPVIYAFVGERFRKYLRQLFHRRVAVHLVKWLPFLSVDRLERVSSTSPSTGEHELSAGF
Kind of data set: Antagonist activity at human CCR1 expressed in human U2OS cell membranes as inhibition of [35S]GTPgammaS binding pre-incubated for 30 mins before CCL3 stimulation and followed by further incubation for 90 mins by scintillation counting method. It is filed as functional, Cell membrane.

The target of data set [19] is T1, C-C chemokine receptor type 2. Kind of data set: Displacement of [3H]-CCR2-RA-(R) from human CCR2b expressed in human U2OS cell membranes assessed as radio ligand binding recovery at 10 times IC50 incubated for 2 hrs followed by extensive washing and centrifugation cycles before addition of [3H]-CCR2-RA-[R] for 2 hrs by scintillation counting method. The settings on record: Cell membrane, filed as antagonist.
Target sequence in this assay (P41597 whole entry, looked up): as the sequence (P41597 whole entry, looked up) above

A short description of data set [20]: Displacement of [3H]-CCR2-RA-[R] from human CCR2 C75S mutant expressed in CHO cell membranes incubated for 2 hrs by scintillation counting method. Further details: species or system Cell membrane.
The nature of data set [21]: Displacement of [3H]-CCR2-RA-[R] from human CCR2 C70S/C75S/C232S mutant expressed in CHO cell membranes incubated for 2 hrs by scintillation counting method. Further details: species or system Cell membrane.
In data set [22] the target is T1, C-C chemokine receptor type 2. Kind of data set: Antagonist activity at human CCR2 expressed in human U2OS cell membranes as [35S]GTPgammaS binding level at 250 nM pre-incubated for 30 mins before CCL2 stimulation and followed by further incubation for 90 mins by scintillation counting method relative to control. Also noted: scale not given: the % may be the effect or the level left. Type of data set: functional. The conditions noted are these: Cell membrane, filed as antagonist. Put shortly: as §1
Target sequence in this assay (P41597 whole entry, looked up): as the sequence (P41597 whole entry, looked up) above

Data set [23] has the same target. Kind of data set: Displacement of [3H]-CCR2-RA-[R] from wild type human CCR2 expressed in CHO cell membranes incubated for 2 hrs by scintillation counting method. Also noted: species or system Cell membrane.
Target sequence in this assay (P41597 whole entry): as the sequence (P41597 whole entry, looked up) above
The target is the same in data set [24]. Kind of data set: Ratio of IC50 for antagonist activity at human CCR2 expressed in HEK293 cells assessed as inhibition of beta-arrestin recruitment pre-incubated for 20 mins followed by drug wash out before CCL2 stimulation and followed by further incubation for 90 mins by NanoBiT CCR2 assay to IC50 for antagonist activity at human CCR2 expressed in HEK293 cells assessed as inhibition of beta-arrestin recruitment pre-incubated for 20 mins before CCL2 stimulation and followed by further incubation for 90 mins by NanoBiT CCR2 assay. In general terms: Recruitment of arrestin is a read-out of receptor activation apart from second messengers.

Data set [25] has the same target. Kind of data set: Antagonist activity at human CCR2 expressed in HEK293 cells assessed as inhibition of beta-arrestin recruitment pre-incubated for 20 mins followed by drug wash out before CCL2 stimulation and followed by further incubation for 90 mins by NanoBiT CCR2 assay based.
Target sequence in this assay (P41597 whole entry): as the sequence (P41597 whole entry, looked up) above

This note sets out measurements from ChEMBL document CHEMBL4732216, “Design and Characterization of an Intracellular Covalent Ligand for CC Chemokine Receptor 2” (J Med Chem, 2021).

Molecules are shown by their SMILES. The source made the active and inactive calls. No cut-off for these calls is given here.

Turning to `O=C(NCCNC(=O)c1ccc(S(=O)(=O)F)cc1)c1ccc(Oc2ccc(Cl)cc2NS(=O)(=O)c2ccc(Cl)c(C(F)(F)F)c2)cc1`, the Activity entry in [1] was “Dose-dependent effect”. The Ki was 89 nM in [1] (read-out: Ki) and 63.1 nM in data set [1] (read-out: pKi (converted)).
By pIC50 is commonly meant the negative decadic logarithm of the IC50, by convention in mol/L. Take `O=C(O)c1ccc(Oc2ccc(Cl)cc2NS(=O)(=O)c2ccc(Cl)c(Cl)c2)cc1`: the Activity in [2] was 104%; in the data set with CHO [5], 100%; with CHO [9], 100%; in the data set with CHO [11] it was 100%; in [1] it was “Dose-dependent effect”. Also, the Stabilty in data set [3] was more than 6 h; in data set [12] it was “Unstable”. Further, the inhibition entry in [4] is “Dose-dependent effect”. The compound also displayed a pIC50 in data set [6] of 7.9. The result (in data set [7]; in the data set with CHO [8]) was inactive. Also, the Ki in [10] (read-out: pKi (converted)) was 6.31 nM.
Take `N#CSCCNC(=O)c1ccc(Oc2ccc(Cl)cc2NS(=O)(=O)c2ccc(Cl)c(C(F)(F)F)c2)cc1`: the Activity in data set [13] is -24%; in data set [2] it was 93%; with CHO [5] (filed as antagonist) it was 30%; in data set [16] it was 9%; in [19], 27%; in data set [22] it was -5%. The Activity entry in data set [1] is “Dose-dependent effect”. Moreover, the Ki in data set [14] (read-out: Ki) was 2.4 nM; in data set [14] (read-out: pKi (converted)), 2 nM; in data set [10] (read-out: Ki) it was 0.7 nM; in [1] (read-out: Ki), 4 nM. Further, the Stabilty in data set [3] is more than 6 h; in data set [12] it was “Stable”. In addition, the IC50 was 33 nM in data set [4]; 4 nM in data set [15]; 1 nM in data set [6]; 5010 nM in data set [18]; 5 nM in data set [20]; 16 nM in data set [21]. In addition, the IC50 in [23] (read-out: IC50) was 2 nM; in [23] (read-out: pIC50 (converted)) it was 1.58 nM; in [25] it was 10 nM. The inhibition result in data set [4] was “Dose-dependent effect”. The pIC50 in [6] was 8.8; in [17] it was 8.4; in data set [20], 8.4; in data set [21] it was 7.8. Besides, the outcome (in data set [7]; in the data set with CHO [8]) was inactive. Also, the outcome in the data set on CHO [9] (filed as antagonist) and in the data set on CHO [11] (filed as antagonist) was Active. The Ratio IC50 in data set [24] was 2.5.
For the compound `O=C(NCCN=C=S)c1ccc(Oc2ccc(Cl)cc2NS(=O)(=O)c2ccc(Cl)c(C(F)(F)F)c2)cc1`, in [1], the Activity entry is “Dose-dependent effect”. Moreover, the Ki in [1] (read-out: Ki) came out at 31 nM.
The matching figures for `C=CC(=O)NCCNC(=O)c1ccc(Oc2ccc(Cl)cc2NS(=O)(=O)c2ccc(Cl)c(C(F)(F)F)c2)cc1`: “Dose-dependent effect” and 22 nM.
